Assay results published in ChEMBL document CHEMBL4346661, “Design, synthesis and evaluation of novel diaryl-1,5-diazoles derivatives bearing morpholine as potent dual COX-2/5-LOX inhibitors and antitumor agents” (Eur J Med Chem, 2019).
Active and inactive are the calls of the source. The rule behind the calls is not given here.

Experiments:
[1] = tested on: B16-F10; assay: Antiproliferative activity against mouse B16F10 cells incubated for 48 hrs by MTT assay; assay type: functional, cell-based; details: B16-F10, 48 h
In short: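 MTT assay on F10 (murine melanoma), HeLa, A549, MCF-7 and 293T (human renal epithelium) cells. IC50 given as mean ± SD of three independent experiments.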

[2] = species: Homo sapiens; assay: Selectivity index, ratio of IC50 for COX1 (unknown origin) to IC50 for COX2 (unknown origin)
In short: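 Ratio of COX-1 IC50 to COX-2 IC50, from human COX-1 and human COX-2 inhibitor screening assay kits. Each IC50 is the concentration giving 50% enzyme inhibition, taken as the mean of four determinations.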

[3] = tested on: B16-F10; assay: Induction of apoptosis in mouse B16F10 cells assessed as early apoptosis cells at 3.125 uM incubated for 48 hrs by Annexin-V-FITC/propidium iodide staining-based flow cytometric analysis (reference value: 2.93%); assay type: functional
In short: (§1)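 F10 cells were exposed to 0, 3.125, 6.25, 12.5 or 25 µM for 48 h. Cells were stained with Annexin V/PI and read by flow cytometry. Data are mean ± SD of three independent experiments.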

[4] = tested on: B16-F10; assay: Induction of apoptosis in mouse B16F10 cells assessed as late apoptosis cells at 3.125 uM incubated for 48 hrs by Annexin-V-FITC/propidium iodide staining-based flow cytometric analysis (reference value: 2.88%); assay type: functional; in short: as §1
[5] = tested on: B16-F10; assay: Induction of apoptosis in mouse B16F10 cells assessed as necrosis cells at 3.125 uM incubated for 48 hrs by Annexin-V-FITC/propidium iodide staining-based flow cytometric analysis (reference value: 0.186%); assay type: functional; in short: as §1
[6] = tested on: B16-F10; assay: Induction of apoptosis in mouse B16F10 cells assessed as early apoptosis cells at 6.25 uM incubated for 48 hrs by Annexin-V-FITC/propidium iodide staining-based flow cytometric analysis (reference value: 2.93%); assay type: functional; in short: as §1
[7] = tested on: B16-F10; assay: Induction of apoptosis in mouse B16F10 cells assessed as viable cells at 12.5 uM incubated for 48 hrs by Annexin-V-FITC/propidium iodide staining-based flow cytometric analysis (reference value: 94%); assay type: functional; details: B16-F10, 48 h, read-out: Activity; in short: as §1
[8] = tested on: B16-F10; assay: Induction of apoptosis in mouse B16F10 cells assessed as early apoptosis cells at 12.5 uM incubated for 48 hrs by Annexin-V-FITC/propidium iodide staining-based flow cytometric analysis (reference value: 2.93%); assay type: functional; in short: as §1
[9] = tested on: B16-F10; assay: Induction of apoptosis in mouse B16F10 cells assessed as late apoptosis cells at 12.5 uM incubated for 48 hrs by Annexin-V-FITC/propidium iodide staining-based flow cytometric analysis (reference value: 2.88%); assay type: functional; in short: as §1
[10] = tested on: B16-F10; assay: Induction of apoptosis in mouse B16F10 cells assessed as early apoptosis cells at 25 uM incubated for 48 hrs by Annexin-V-FITC/propidium iodide staining-based flow cytometric analysis (reference value: 2.93%); assay type: functional; in short: as §1
[11] = tested on: B16-F10; assay: Induction of apoptosis in mouse B16F10 cells assessed as late apoptosis cells at 3.125 uM incubated for 48 hrs in presence of apoptosis inhibitor z-VAD-fmk by Annexin-V-FITC/propidium iodide staining-based flow cytometric analysis (reference value: 3.13%); assay type: functional
[12] = tested on: B16-F10; assay: Induction of apoptosis in mouse B16F10 cells assessed as early apoptosis cells at 12.5 uM incubated for 48 hrs in presence of apoptosis inhibitor z-VAD-fmk by Annexin-V-FITC/propidium iodide staining-based flow cytometric analysis (reference value: 3.83%); assay type: functional
[13] = tested on: B16-F10; assay: Induction of apoptosis in mouse B16F10 cells assessed as late apoptosis cells at 12.5 uM incubated for 48 hrs in presence of apoptosis inhibitor z-VAD-fmk by Annexin-V-FITC/propidium iodide staining-based flow cytometric analysis (reference value: 3.13%); assay type: functional
[14] = tested on: B16-F10; assay: Induction of apoptosis in mouse B16F10 cells assessed as necrosis cells at 12.5 uM incubated for 48 hrs in presence of apoptosis inhibitor z-VAD-fmk by Annexin-V-FITC/propidium iodide staining-based flow cytometric analysis (reference value: 0.558%); assay type: functional
[15] = tested on: B16-F10; assay: Induction of apoptosis in mouse B16F10 cells assessed as viable cells at 25 uM incubated for 48 hrs in presence of apoptosis inhibitor z-VAD-fmk by Annexin-V-FITC/propidium iodide staining-based flow cytometric analysis (reference value: 92.5%); assay type: functional; details: B16-F10, 48 h, read-out: Activity
[16] = tested on: B16-F10; assay: Induction of apoptosis in mouse B16F10 cells assessed as late apoptosis cells at 25 uM incubated for 48 hrs in presence of apoptosis inhibitor z-VAD-fmk by Annexin-V-FITC/propidium iodide staining-based flow cytometric analysis (reference value: 3.13%); assay type: functional
[17] = tested on: B16-F10; assay: Induction of apoptosis in mouse B16F10 cells assessed as necrosis cells at 25 uM incubated for 48 hrs in presence of apoptosis inhibitor z-VAD-fmk by Annexin-V-FITC/propidium iodide staining-based flow cytometric analysis (reference value: 0.558%); assay type: functional
[18] = tested on: B16-F10; assay: Induction of cell cycle arrest in mouse B16F10 cells assessed as cell accumulation at G1 phase at 12.5 uM incubated for 48 hrs by propidium iodide staining-based flow cytometric analysis (reference value: 59.73%); assay type: functional
[19] = tested on: B16-F10; assay: Induction of cell cycle arrest in mouse B16F10 cells assessed as cell accumulation at G2 phase at 25 uM incubated for 48 hrs by propidium iodide staining-based flow cytometric analysis (reference value: 22.43%); assay type: functional
[20] = tested on: B16-F10; assay: Inhibition of LPS-induced PGE2 production in mouse B16F10 cells at 6.25 uM incubated for 24 hrs by enzyme immunoassay; assay type: functional, cell-based
In short: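 F10 cells treated for 24 h alongside LPS (1 µg/ml), test agent at 6.25 µM. Supernatant collected by centrifugation and PGE2 measured with a PGE2 enzyme immunoassay (ELISA) kit. Mean ± SD of three independent experiments.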

[21] = tested on: B16-F10; assay: Antitumor activity against mouse B16F10 cells implanted in nude mouse assessed as reduction in tumor size at 20 mg/kg, ip administered once per 2 days for 14 days by caliper method; assay type: functional
In short: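 Nude mice were given 5×10^6 F10 cells subcutaneously in the right flank. At about 100 mm3, 24 mice were randomized into four groups of vehicle or compound. Dosing was intraperitoneal every two days for two weeks. Tumor volume was recorded every other day. Tumors were excised and weighed after the last treatment, and body weight was monitored.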

[22] = Toxicity in mouse B16F10 cells implanted in nude mouse assessed as change in body weight at 20 to 40 mg/kg, ip administered once per 2 days for 14 days; assay type: organism-based; details: in vivo
In short: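 Nude mice carried subcutaneous right-flank xenografts of 5×10^6 F10 cells. At about 100 mm3 tumor size they were randomized into groups of six (twenty-four mice, four groups): vehicle or 20 or 40 mg/kg, given intraperitoneally once every two days for two weeks. Body weight was tracked during treatment.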

[23] = Metabolic stability in mouse B16F10 cells implanted in nude mouse plasma assessed as peak time at 40 mg/kg, ip measured after 24 to 48 hrs by HPLC analysis; assay type: ADME, organism-based; details: in vivo
In short: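 Tumor-bearing nude mice dosed intraperitoneally. Blood was taken from the eye 24 h later and centrifuged to plasma. The plasma was extracted with ethyl acetate and analysed by HPLC for compound peak retention time.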

[24] = tested on: B16-F10; assay: Induction of cell cycle arrest in mouse B16F10 cells assessed as increase in cell accumulation at G2 phase at incubated for 48 hrs by propidium iodide staining-based flow cytometric analysis; assay type: functional
[25] = Inhibition of 5-LOX assessed as calcium ionophore A23187-stimulated LTB4 production preincubated for 30 mins followed by calcium ionophore A23187 addition and measured after 30 mins by ELISA

**Q.** For NS(=O)(=O)c1ccc(-n2nc(C(=O)NCCCN3CCOCC3)cc2-c2ccc(C(F)(F)F)cc2)cc1, which IC50 [1] is on record?
**A.** The IC50 was 6.43 µM.

**Q.** And the Ratio IC50 [2]?
**A.** The Ratio IC50 was 189.

**Q.** And the Activity [3]?
**A.** Its Activity is 7.97%.

**Q.** What about the Activity [4] of the same compound?
**A.** The Activity was 4.9%.

**Q.** What about the Activity [5] of the same compound?
**A.** Its Activity is 0.597%.

**Q.** And the Activity [6]?
**A.** Its Activity is 14.5%.

**Q.** And the viability at 12.5 µM [7]?
**A.** The viability at 12.5 µM was 73.7%.

**Q.** What about the Activity [8] of the same compound?
**A.** Its Activity is 20.5%.

**Q.** What about the Activity [9] of the same compound?
**A.** The Activity was 5.09%.

**Q.** And the Activity [10]?
**A.** Its Activity is 40.8%.

**Q.** What about the Activity [11] of the same compound?
**A.** The Activity was 4.52%.

**Q.** And the Activity [12]?
**A.** The Activity was 6.13%.

**Q.** And the Activity [13]?
**A.** Its Activity is 9.78%.

**Q.** What about the Activity [14] of the same compound?
**A.** The Activity was 0.105%.

**Q.** And the viability at 25 µM [15]?
**A.** Its viability at 25 µM is 78.8%.

**Q.** And the Activity [16]?
**A.** Its Activity is 9.1%.

**Q.** And the Activity [17]?
**A.** Its Activity is 0.845%.

**Q.** And the Activity [18]?
**A.** The Activity was 49.08%.

**Q.** And the Activity [19]?
**A.** Its Activity is 33.6%.

**Q.** What about the inhibition [20] of the same compound?
**A.** Its inhibition is “Active”.

**Q.** What about the Activity [21] of the same compound?
**A.** Its Activity is 1076.58 mm3.

**Q.** What about the Activity [22] of the same compound?
**A.** Its Activity is “Non-Toxic”.

**Q.** What about the Retention_time [23] of the same compound?
**A.** Its Retention_time is 39.95 min.

**Q.** And the Activity [24]?
**A.** Its Activity is “Dose-dependent effect”.

**Q.** What about the IC50 [25] of the same compound?
**A.** The IC50 was 0.68 µM.
